Reference: ChEMBL document CHEMBL1145884, “Synthesis and biological activity of novel 1beta-methylcarbapenems with oxyiminopyrrolidinylamide moiety” (2003)
Converted amounts (≈) assume the structure as drawn.

Experiments:
[1] = Compound was evaluated for its relative half life of hydrolysis to meropenem by partially purified porcine renal dihydropeptidase-I (DHP-I); assay type: functional; conditions: Sus scrofa
Escherichia coli [2] = assay: Antibacterial activity against Escherichia coli 078; assay type: functional
Method in brief: (§1)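 MIC was determined by agar dilution on Mueller–Hinton medium.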

Escherichia coli [3] = assay: Antibacterial activity against Escherichia coli 1507E; assay type: functional; method in brief: as §1
Enterobacter cloacae = assay: Antibacterial activity against Enterobacter cloacae 1321E; assay type: functional; method in brief: as §1
Klebsiella aerogenes = assay: Antibacterial activity against Klebsiella aerogenes 1522E; assay type: functional; method in brief: as §1
Pseudomonas aeruginosa [4] = assay: Antibacterial activity against Pseudomonas aeruginosa 1771M; assay type: functional; method in brief: as §1
Pseudomonas aeruginosa [5] = assay: Antibacterial activity against Pseudomonas aeruginosa 9027; assay type: functional; method in brief: as §1
Salmonella typhimurium = assay: Antibacterial activity against Salmonella Typhimurium; assay type: functional, Salmonella enterica subsp. enterica serovar Typhimurium; conditions: Salmonella enterica; method in brief: as §1
Streptococcus pyogenes = assay: Antibacterial activity against Streptococcus pyogenes 308A; assay type: functional
Staphylococcus aureus [6] = assay: Antibacterial activity against Staphylococcus aureus 285; assay type: functional
Staphylococcus aureus [7] = assay: Antibacterial activity against Staphylococcus aureus 503; assay type: functional
Staphylococcus aureus [8] = assay: Antibacterial activity against Staphylococcus aureus SG 511; assay type: functional
Pseudomonas aeruginosa [9] = assay: Antibacterial activity against Pseudomonas aeruginosa 1592E

| MIC (Escherichia coli [2]) | MIC (Escherichia coli [3]) | MIC (Enterobacter cloacae) | MIC (Klebsiella aerogenes) | MIC (Pseudomonas aeruginosa [4]) | MIC (Pseudomonas aeruginosa [5]) | MIC (Salmonella typhimurium) | MIC (Streptococcus pyogenes) | MIC (Staphylococcus aureus [6]) | MIC (Staphylococcus aureus [7]) | MIC (Staphylococcus aureus [8]) | MIC (Pseudomonas aeruginosa [9]) | SMILES | relative t1/2 (DHP-I hydrolysis vs meropenem) [1] |
| --- | --- | --- | --- | --- | --- | --- | --- | --- | --- | --- | --- | --- | --- |
| 0.025 µg/mL (≈ 0.0519 µM) | 0.049 µg/mL (≈ 0.102 µM) | 0.025 µg/mL (≈ 0.0519 µM) | 0.098 µg/mL (≈ 0.203 µM) | 0.098 µg/mL (≈ 0.203 µM) | 0.391 µg/mL (≈ 0.812 µM) | 0.098 µg/mL (≈ 0.203 µM) | 0.004 µg/mL (≈ 0.00831 µM) | 0.195 µg/mL (≈ 0.405 µM) | 0.049 µg/mL (≈ 0.102 µM) | 0.098 µg/mL (≈ 0.203 µM) | 0.195 µg/mL (≈ 0.405 µM) | CO/N=C1\CN(C(=O)[C@@H]2C[C@H](SC3=C(C(=O)O)N4C(=O)[C@H]([C@@H](C)O)[C@H]4[C@H]3C)CN2)CC1CN (stereo partly specified) | 0.25 |
| 0.025 µg/mL (≈ 0.0535 µM) | 0.049 µg/mL (≈ 0.105 µM) | 0.049 µg/mL (≈ 0.105 µM) | 0.098 µg/mL (≈ 0.21 µM) | 0.098 µg/mL (≈ 0.21 µM) | 0.195 µg/mL (≈ 0.417 µM) | 0.098 µg/mL (≈ 0.21 µM) | 0.002 µg/mL (≈ 0.00428 µM) | 0.195 µg/mL (≈ 0.417 µM) | 0.098 µg/mL (≈ 0.21 µM) | 0.098 µg/mL (≈ 0.21 µM) | 0.098 µg/mL (≈ 0.21 µM) | C[C@@H](O)[C@H]1C(=O)N2C(C(=O)O)=C(S[C@@H]3CN[C@H](C(=O)N4C/C(=N\O)C(CN)C4)C3)[C@H](C)[C@H]12 (stereo partly specified) | 0.31 |
